Calb biofilm kill: clotrimazole potentiators killing C. albicans biofilm, primary screen, 4-compound mixtures. C. albicans biofilm persisters + clotrimazole, fluorescence viability; primary screen in compound mixtures of four per well. inhibition, % at 7.6 µM. 120,000 tested, 0.02% active. AID 1242, 2008;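 active = inhibition above 30.3% in the primary screen of four-compound pools, then above 30% when the compound was retested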;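 also: compounds exposed to preformed 24 h biofilms for 48 h; 0% = untreated biofilm control and 100% = clotrimazole plus chlorhexidine kill blank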
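Assay system: C. albicans biofilms / Medium: RPMI/MOPS medium, pH 7.0 / Schedule: biofilm formation 24 h, compound exposure 48 h, 37 °C / Measured by: Alamar Blue fluorescence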
p47phox inh: p47phox/p22phox peptide binding inhibitors, primary screen, biochemical, uHTS, NADPH oxidase regulatory subunit | fluorescence polarization, 2 h | inhibition, % at 24.7 µM | 220,000 tested, 0.53% active | AID 1274, 2008;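 active = inhibition above about 30%, limit read from the data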;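 also: 0% = p47phox with labelled peptide and 100% = labelled peptide alone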
Arbovirus inh: antivirals against arbovirus infection, primary screen, cell-based, full library, 10K replicate subset | inhibition, % at 10 µM | arbovirus infection cell-based antiviral screen | 200,000 tested, 0.37% active; in the data active = inhibition above about 30%
RAM network inh: inhibitors of the yeast RAM network, primary screen, dse1pr::URA3 reporter, 5-FOA selection. S. cerevisiae dse1pr::URA3 reporter, 5-FOA growth OD615, 2 d; analog-sensitive cbk1-as2 kinase mutant strain. inhibition, % at 50 µM. 190,000 tested, 1.8% active. AID 868, 2007;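 active = inhibition above a set limit, 3 SD over mean compound inhibition, cut at about 8.4% in these data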;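 also: 0% = DMSO-only wells with no growth and 100% = 10 µM 1-NA-PP1 full growth; inhibition rescues growth on 5-FOA so higher OD means more RAM inhibition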
Hck Nef HTS: inhibitors of Nef-activated human Hck kinase, primary screen, biochemical, Z-Lyte FRET, 384-well, Hck-YEEI; Tyrosine-protein kinase HCK (Homo sapiens), P08631; Recombinant Hck-YEEI plus Nef, Z-Lyte FRET kinase assay; inhibition, % at 20 µM; 220,000 tested, 0.68% active; AID 463187, 2010;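 active = Hck-Nef kinase inhibition above about 50%, limit read from the data; inactive = inhibition below that limit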;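 also: 0% = DMSO with Hck plus Nef and 100% = Hck alone without Nef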
Target sequence (P08631 whole entry, looked up): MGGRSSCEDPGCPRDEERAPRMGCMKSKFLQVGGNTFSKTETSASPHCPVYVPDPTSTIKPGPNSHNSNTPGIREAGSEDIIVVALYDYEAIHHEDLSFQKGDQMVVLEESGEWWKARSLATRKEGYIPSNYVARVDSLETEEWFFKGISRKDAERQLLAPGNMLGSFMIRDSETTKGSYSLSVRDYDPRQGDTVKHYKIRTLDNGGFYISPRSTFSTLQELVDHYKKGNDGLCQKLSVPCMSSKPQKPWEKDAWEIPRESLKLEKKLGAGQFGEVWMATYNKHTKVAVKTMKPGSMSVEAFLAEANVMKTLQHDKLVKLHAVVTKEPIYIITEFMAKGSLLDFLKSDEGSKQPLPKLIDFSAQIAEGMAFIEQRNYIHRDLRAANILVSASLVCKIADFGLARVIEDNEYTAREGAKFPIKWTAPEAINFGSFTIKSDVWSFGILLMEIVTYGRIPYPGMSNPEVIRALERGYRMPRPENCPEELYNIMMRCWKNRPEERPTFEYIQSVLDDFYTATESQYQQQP
WT yeast gro inh: growth inhibition of WT strain, primary screen, mitochondrial fusion inhibitor project, WT and mutant strains, chemical genetic | mitochondrial fusion phenotypic screen | inhibition, % at 10 µM | 190,000 tested, 2.1% active; in the data active = inhibition above about 58%; tested in S. cerevisiae
The depositor's hits bear a star; x = no result shown. Sampled rows, rich in hits. Any-hit rate of the full collection: about 4.6%.

SMILES | Calb biofilm kill | p47phox inh | Arbovirus inh | RAM network inh | Hck Nef HTS | WT yeast gro inh
Cc1c(NC(=O)CCSCCc2ccccn2)cccc1[N+](=O)[O-] | 11 | 1 | 1 | 2 | 18 | -2
NC(=O)c1cc([N+](=O)[O-])ccc1NCc1cccnc1 | 23 | -3 | 37* | 2 | 25 | -10
O=C(CO/N=C/c1ccc2c(c1)OCO2)Nc1cccc(Br)c1 | 15 | -53 | -1 | 5 | 0 | 32
c1ccc(Cc2nn[nH]n2)cc1 | x | -7 | 2 | 0 | -5 | -17
COc1ccc2c(c1)-c1nc(NC(=O)c3cccs3)sc1CC2 | x | -15 | -29 | 3 | 0 | 72*
Cc1ccc(Cl)cc1NC(=S)NCCCSC1CCCCC1 | 7 | -6 | -31 | 7 | -24 | 86*
C=CCn1c(=N)c(C(=O)NCCCOC)cc2c(=O)n3cc(C)ccc3nc21 | x | 9 | 10 | 0 | 187* | 52
O=C(Nc1ccc(C(=O)N2CCOCC2)cc1)c1cccc([N+](=O)[O-])c1 | 13 | x | 1 | 1 | 11 | 1
COc1ccc(CNC(=O)c2noc(C(C)C)c2[N+](=O)[O-])cc1 | 23 | 6 | 11 | 0 | 4 | -3
N#Cc1c(-c2cccs2)cc(-c2cccs2)[nH]c1=O | 16 | -21 | x | x | 109* | x
COc1ccc(-c2csc3nc(C(C)(C)C)oc(=O)c23)cc1OC | 0 | 3 | -1 | 1 | 19 | 15
COc1ccc(-c2nnc(Nc3ccc(S(=O)(=O)Nc4nccs4)cc3)c3ccccc23)cc1 | 15 | -16 | -12 | 4 | 34 | 13
CCOC(=O)c1cc2sc(C)cc2n1CCCN1C(=O)c2ccccc2C1=O | x | 4 | 1 | 11* | 0 | 9
CCNc1nc(-c2cc(C)n(Cc3ccco3)c2C)cs1 | 0 | -9 | 4 | 5 | 25 | -2
COc1ccccc1-c1cc(C(=O)Nc2ccccc2SC)no1 | x | 2 | 3 | 9.0* | 0 | 9
CCC(NS(=O)(=O)c1c(C)[nH]c(=O)[nH]c1=O)C12CC3CC(CC(C3)C1)C2 (stereo not given) | x | 2 | 7 | 0 | -10 | 64*
Cc1c(C(=O)N/N=C/c2ccc(Cl)cc2)[nH]c2ccc(Cl)cc12 | 14 | -18 | -26 | 8.5* | 4 | 75
CCc1ccccc1NC(=S)NCCSc1ccc(Cl)cc1 | 1 | -1 | -29 | 10* | 19 | 81*
Fc1cccc(/C=N/Nc2ccc3ccccc3n2)c1 | -6 | 2 | 8 | 0 | 18 | 20
CCOc1ccc(-c2nc(N)ncc2Oc2ccc(OC)cc2)c(O)c1 | 10 | -6 | x | x | 8 | x
C/[N+]([O-])=C\c1coc2ccccc2c1=O | x | -5 | 3 | 2 | 2 | -4
C/C(=N\OCC(=O)NC12CC3CC(CC(C3)C1)C2)c1cc2ccccc2o1 | 0 | 5 | -16 | 5 | 4 | 66*
N/C(=N\c1nc(CSc2nnnn2-c2ccccc2)cc(=O)[nH]1)Nc1ccccc1 | 14 | 6 | 0 | 3 | 12 | 6
CC(=O)Oc1cc2c3c(c1)/C(=C1/SC(=S)NC1=O)C(=O)N3C(C)(C)C=C2C | 9 | 6 | x | x | 11 | x
O=C(Nc1cc(Cl)ccc1Oc1ccccc1)c1ccccc1F | 15 | -3 | 12 | 1 | 1 | 58
SMILES | Calb biofilm kill | p47phox inh | Arbovirus inh | RAM network inh | Hck Nef HTS | WT yeast gro inh
COc1ccc(OC)c(NC(=O)CSc2nnc(C)n2Cc2ccccc2)c1 | x | -1 | 3 | 9.2* | 1 | -5
COc1cc(OC)c2c(O)c3c(c(-c4c5c(c(O)c6c(OC)cc(OC)cc46)CO[C@@H](C)[C@H]5O)c2c1)[C@H](O)[C@H](C)OC3 | 17 | -121 | 12 | 1 | 51* | 5
CCOc1ccccc1NC(=O)C(Sc1ccccc1)c1ccccc1 (stereo not given) | x | 53* | -4 | 8 | 0 | 46
Cc1ccc(-c2cccc(C(=O)NCc3ccccc3)n2)c2ccccc12 | 15 | 1 | -20 | 10* | -9 | 41
Cc1ccc(C(c2nnnn2C(C)(C)C)N(Cc2ccco2)Cc2cccs2)cc1 (stereo not given) | x | 10 | 11 | 7 | -4 | 14
Cc1ccc2c(c1)C1CCCC3C1N2CC(=O)N3Cc1ccccc1 (stereo not given) | x | -20 | 32* | 4 | 2 | 26
COc1cccc2c(=O)c3c(cnn3C)n(C)c12 | x | -7 | 3 | -1 | 88* | 4
COc1cc2nc(CN3CCN(C(c4ccccc4)c4ccccc4)CC3)[nH]c(=O)c2cc1OC | 16 | 63* | x | x | 25 | x
COC(=O)CSc1nc2[nH]ncc2c(=O)[nH]1 | -2 | 1 | 3 | 1 | 25 | -8
CN(C)C(CNC(=S)Nc1ccc(Cl)cc1)c1cccnc1 (stereo not given) | 2 | 1 | 8 | 2 | 23 | -8
COC(=O)c1sc(-c2ccccc2)cc1NC(=O)c1cc(OC)cc(OC)c1 | 11 | -9 | -18 | 8.8* | 2 | -12
CCOC(=O)CSc1c(-c2ccc(Cl)cc2)[nH]c2ccccc12 | 20 | -6 | -6 | 1 | 2 | -10
Cc1ccc(C(=O)O)cc1-c1ccc(C=C2C(=O)c3ccccc3C2=O)o1 | -12 | -62 | -1 | 2 | 39 | -12
O=C(CSc1nncs1)NCCCc1ccccc1 | 8 | 18 | 17 | 0 | 11 | 0
Cc1cccc(C(=O)OCC(=O)NC(C)CCc2ccccc2)c1 (stereo not given) | 24 | -13 | 6 | 10* | -7 | 0
CCn1nc(C)c(/C=N/NC(=O)Cn2cncn2)c1C | 3 | -12 | x | x | 11 | x
Cc1cc(C)nc(NS(=O)(=O)c2ccc(NC(=O)c3ccco3)cc2)n1 | x | -10 | 4 | -1 | -1 | 6
Oc1ccc(Nc2nc3ccccc3nc2Nc2ccc(O)cc2)cc1 | x | 66* | -42 | 1 | -11 | -1
O=[N+]([O-])c1ccc(N(c2ccccc2)c2ccccc2)cc1 | x | -11 | 1 | 10* | 0 | -2
O=C(/C=C/c1ccc2c(c1)OCO2)NCCSCc1cccc(Cl)c1 | x | -49 | -39 | 9.0* | -1 | 52
CCOc1ccc(S(=O)(=O)Nc2nc3ccccc3nc2-n2ccc(=NC(=O)c3ccccc3C)cc2)cc1 | 21 | -77 | x | x | 1 | x
CCOC(=O)c1c(NC(=O)CN2CCN(C(=O)c3ccco3)CC2)sc2c1CCCC2 | 4 | -10 | -35 | 0 | -8 | 66*

From PubChem
